The test system of assay [1] is Botrytis cinerea. As to the kind of experiment: Fungicidal activity against Botryotinia fuckeliana assessed as inhibition of mycelial growth. It counts as functional, organism-based.
Assay [2] deals with Botrytis cinerea. As to the kind of experiment: Fungicidal activity against Botryotinia fuckeliana grown on compound pre-treated cucumber leaves assessed as control efficiency against gray mold disease on leaves at 500 ug/mL. It counts as functional. The procedure, abridged: (§1)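 Cucumber leaves sprayed with formulation diluted in water (500, 125, 31.25 μg/mL), air-dried, then upper surface inoculated with 6 mm plugs of B. cinerea Pers. maintained on PDA. Disease spot diameter measured; control efficiency from inhibition-rate equation. Procedure repeated 3 times, 9 replicates; procymidone and pyrimethanil (95%) positive controls.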

In assay [3] the test system is Botrytis cinerea. Briefly: Fungicidal activity against Botryotinia fuckeliana grown on compound pre-treated cucumber leaves assessed as control efficiency against gray mold disease on leaves at 31.25 ug/mL. It is filed as functional. The gist of the method:
as §1

Assay [4] relates to Botrytis cinerea. Briefly: Fungicidal activity against Botryotinia fuckeliana assessed as inhibition spore germination. It counts as functional, organism-based. The gist of the method:
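Conidial germination on microscope slides: B. cinerea conidia about 2×10⁵ spores/mL in 0.05% Tween 80; acetone stock (5000 μg/mL) diluted in suspension to final 200, 50, 12.5, 3.12, 0.78 μg/mL. 30 μL on concave slide, humid chamber 23 °C, 100% RH, 8 h; germinated conidia counted in five fields. Three replicates; procymidone positive control.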

The subject of assay [5] is Botrytis cinerea. As to the kind of experiment: Fungicidal activity against Botryotinia fuckeliana grown on compound pre-treated cucumber leaves assessed as control efficiency against gray mold disease on leaves at 125 ug/mL. It counts as functional. The procedure, abridged: as §1
For assay [6], the system named is Botrytis cinerea. As to the kind of experiment: Potency index, ratio of EC80 for procymidone to EC80 for test compound against Botryotinia fuckeliana assessed as inhibition of mycelial growth. It counts as functional.

≈ marks a conversion by molar mass, not a printed value.

Turning to `O=S(=O)(Nc1ccccc1F)C1CCCCC1O` (configuration not stated), in the assay with Botrytis cinerea [1], the EC50 worked out at 24 µg/mL (≈ 87.8 µM) and the EC80 was determined as 84.2 µg/mL (≈ 308 µM).
On to `Cc1ccc(NS(=O)(=O)C2CCCCC2O)c(C)c1` (configuration not stated), for which, in the assay on Botrytis cinerea [1], the EC50 worked out at 21.5 µg/mL (≈ 75.8 µM) and the EC80 is 332 µg/mL (≈ 1170 µM).
`O=S(=O)(Nc1ccc(Cl)cc1C(F)(F)F)C1CCCCC1O` (configuration not stated): the Efficacy with Botrytis cinerea [2] is 93.54%; in the assay with Botrytis cinerea [3], 53.05%; with Botrytis cinerea [5] it was 72.42%. Further, the values for the EC50 in the assay on Botrytis cinerea [1] and with Botrytis cinerea [4] were 3.37 µg/mL (≈ 9.42 µM) and 40.1 µg/mL (≈ 112 µM), respectively. Besides, the concentration for an effect of 80% (EC80) in the assay on Botrytis cinerea [1] was 14.3 µg/mL (≈ 39.9 µM); in the assay with Botrytis cinerea [4] it was 260 µg/mL (≈ 727 µM).
For the compound `O=S(=O)(Nc1ccc(Cl)cc1Cl)C1CCCCC1O` (configuration not stated), in the assay with Botrytis cinerea [1], the EC50 came out at 53.2 µg/mL (≈ 164 µM) and the 80% effect concentration (EC80) is 518 µg/mL (≈ 1600 µM).
For the compound `O=C1CCCCC1S(=O)(=O)Nc1ccc(Cl)cc1C(F)(F)F` (configuration not stated), the Efficacy in the assay with Botrytis cinerea [2] turned out to be 28.99%; in the assay with Botrytis cinerea [3], 16.08%; in the assay on Botrytis cinerea [5], 20.78%. Besides, the values for the EC50 in the assay with Botrytis cinerea [1] and in the assay on Botrytis cinerea [4] were 2.16 µg/mL (≈ 6.07 µM) and 4.21 µg/mL (≈ 11.8 µM), respectively. For the same compound, the results for the EC80 in the assay on Botrytis cinerea [1] and with Botrytis cinerea [4] were 5.2 µg/mL (≈ 14.6 µM) and 124 µg/mL (≈ 349 µM), respectively.
Take `O=C1CCCCCCCCCCC1S(=O)(=O)Nc1ccc(Cl)cc1C(F)(F)F` (configuration not stated): the results for the Efficacy in the assay with Botrytis cinerea [2], in the assay on Botrytis cinerea [3] and in the assay on Botrytis cinerea [5] were 97.07%, 82.98% and 95.6%, respectively. Moreover, the values for the EC50 in the assay on Botrytis cinerea [1] and in the assay with Botrytis cinerea [4] were 1.94 µg/mL (≈ 4.41 µM) and 3.24 µg/mL (≈ 7.36 µM), respectively. The EC80 amounted to 39.8 µg/mL (≈ 90.5 µM) with Botrytis cinerea [1] and 115 µg/mL (≈ 260 µM) in the assay on Botrytis cinerea [4].
Consider `O=S(=O)(Nc1ccc(Cl)cc1C(F)(F)F)C1CCCCCCC1O` (configuration not stated), for which the Efficacy with Botrytis cinerea [2] was found to be 94.42%; in the assay with Botrytis cinerea [3], 91.49%; in the assay on Botrytis cinerea [5], 93.55%. In addition, the EC50 was 1.09 µg/mL (≈ 2.83 µM) in the assay with Botrytis cinerea [1] and 23.6 µg/mL (≈ 61.2 µM) with Botrytis cinerea [4]. In addition, the EC80 with Botrytis cinerea [1] turned out to be 2.5 µg/mL (≈ 6.48 µM); in the assay on Botrytis cinerea [4] it was 693 µg/mL (≈ 1800 µM). The Ratio with Botrytis cinerea [6] was determined as 1.18.
Turning to `COc1ccc(OC)c(NS(=O)(=O)C2CCCCC2O)c1` (configuration not stated), in the assay with Botrytis cinerea [1], the EC50 was 22.3 µg/mL (≈ 70.7 µM) and the EC80 was determined as 181 µg/mL (≈ 575 µM).
On to `Cc1cc(C)nc(Nc2ccccc2)n1` [PYRIMETHANIL], for which the values for the Efficacy in the assay with Botrytis cinerea [2], in the assay with Botrytis cinerea [3] and in the assay on Botrytis cinerea [5] were 100%, 76.53% and 82.98%, respectively.
For the compound `O=S(=O)(Nc1ccc(Cl)cc1C(F)(F)F)C1CCCC1O` (configuration not stated), the results for the Efficacy in the assay on Botrytis cinerea [2], with Botrytis cinerea [3] and in the assay with Botrytis cinerea [5] were 81.12%, 62.44% and 68.9%, respectively. Also, the EC50 with Botrytis cinerea [1] was determined as 36.4 µg/mL (≈ 106 µM); in the assay on Botrytis cinerea [4], 5.29 µg/mL (≈ 15.4 µM). For the same compound, the EC80 in the assay on Botrytis cinerea [1] was found to be 64.4 µg/mL (≈ 187 µM); in the assay with Botrytis cinerea [4], 43 µg/mL (≈ 125 µM).
For `O=S(=O)(Nc1ccccc1Br)C1CCCCC1O` (configuration not stated), in the assay with Botrytis cinerea [1], the EC50 came out at 11 µg/mL (≈ 32.9 µM) and the EC80 was 250 µg/mL (≈ 749 µM).
Take `O=S(=O)(Nc1cc(C(F)(F)F)ccc1C(F)(F)F)C1CCCCC1O` (configuration not stated): in the assay with Botrytis cinerea [1], the EC50 came out at 2.53 µg/mL (≈ 6.47 µM) and the EC80 stood at 16 µg/mL (≈ 40.9 µM).
As for `Cc1cc(F)ccc1NS(=O)(=O)C1CCCCC1O` (configuration not stated), in the assay with Botrytis cinerea [1], the EC50 was found to be 34.1 µg/mL (≈ 119 µM) and the concentration for an effect of 80% (EC80) was 310 µg/mL (≈ 1080 µM).
On to `O=C1CCCCCC1S(=O)(=O)Nc1ccc(Cl)cc1C(F)(F)F` (configuration not stated), for which the Efficacy in the assay on Botrytis cinerea [2] stood at 49.53%; in the assay on Botrytis cinerea [3] it was 11.97%; in the assay with Botrytis cinerea [5] it was 21.95%. Also, the EC50 was 0.8 µg/mL (≈ 2.16 µM) with Botrytis cinerea [1] and 18.1 µg/mL (≈ 48.9 µM) with Botrytis cinerea [4]. The EC80 is 3.7 µg/mL (≈ 10 µM) in the assay with Botrytis cinerea [1] and 388 µg/mL (≈ 1050 µM) in the assay on Botrytis cinerea [4].
As to `O=S(=O)(Nc1ccc(Br)cc1)C1CCCCC1O` (configuration not stated), in the assay with Botrytis cinerea [1], the EC50 is 7.07 µg/mL (≈ 21.2 µM) and the EC80 is 21.4 µg/mL (≈ 64 µM).
For the compound `O=C1CCCC1S(=O)(=O)Nc1ccc(Cl)cc1C(F)(F)F` (configuration not stated), the Efficacy is 74.77% in the assay with Botrytis cinerea [2], 60.68% in the assay with Botrytis cinerea [3] and 72.42% with Botrytis cinerea [5]. Besides, the EC50 in the assay with Botrytis cinerea [1] was 2.5 µg/mL (≈ 7.32 µM); in the assay with Botrytis cinerea [4] it was 4.21 µg/mL (≈ 12.3 µM). The values for the EC80 with Botrytis cinerea [1] and in the assay with Botrytis cinerea [4] were 15.1 µg/mL (≈ 44.1 µM) and 227 µg/mL (≈ 663 µM), respectively.
With `O=S(=O)(Nc1ccccc1)C1CCCCC1O` (configuration not stated), in the assay with Botrytis cinerea [1], the EC50 turned out to be 22.9 µg/mL (≈ 89.7 µM) and the EC80 turned out to be 443 µg/mL (≈ 1740 µM).
As to `CC12CC1(C)C(=O)N(c1cc(Cl)cc(Cl)c1)C2=O` (configuration not stated) [PROCYMIDONE], the figures for the Efficacy with Botrytis cinerea [2], with Botrytis cinerea [3] and in the assay on Botrytis cinerea [5] were 91.78%, 61.27% and 73.59%, respectively. In addition, the EC50 with Botrytis cinerea [1] is 0.99 µg/mL (≈ 3.48 µM). The EC80 in the assay with Botrytis cinerea [1] turned out to be 2.96 µg/mL (≈ 10.4 µM).
On to `O=S(=O)(Nc1ccc(Cl)cc1C(F)(F)F)C1CCCCCC1O` (configuration not stated), for which the Efficacy came out at 95.01% in the assay with Botrytis cinerea [2], 74.77% in the assay with Botrytis cinerea [3] and 92.67% in the assay on Botrytis cinerea [5]. The 50% effective concentration (EC50) came to 0.85 µg/mL (≈ 2.29 µM) with Botrytis cinerea [1] and 77 µg/mL (≈ 207 µM) in the assay with Botrytis cinerea [4]. The values for the EC80 with Botrytis cinerea [1] and with Botrytis cinerea [4] were 5.27 µg/mL (≈ 14.2 µM) and over 1000 µg/mL, respectively.
For the compound `CCc1cccc(C)c1NS(=O)(=O)C1CCCCC1O` (configuration not stated), in the assay on Botrytis cinerea [1], the EC50 turned out to be 105 µg/mL (≈ 352 µM) and the EC80 is over 10000 µg/mL.
The corresponding values for `O=S(=O)(Nc1ccccc1Cl)C1CCCCC1O` (configuration not stated) are 75.6 µg/mL (≈ 261 µM) and over 10000 µg/mL.
On the same counts, the results for `Cc1ccc(NS(=O)(=O)C2CCCCC2O)cc1` (configuration not stated) are 18 µg/mL (≈ 66.9 µM) and 65.4 µg/mL (≈ 243 µM).
The corresponding values for `O=S(=O)(Nc1ccc(Cl)cc1)C1CCCCC1O` (configuration not stated) are 7.38 µg/mL (≈ 25.5 µM) and 86.5 µg/mL (≈ 298 µM).
For the compound `O=S(=O)(Nc1ccc(C(F)(F)F)cc1)C1CCCCC1O` (configuration not stated), in the assay with Botrytis cinerea [1], the EC50 is 8.79 µg/mL (≈ 27.2 µM) and the EC80 turned out to be 65.9 µg/mL (≈ 204 µM).
On to `O=C1CCCCCCC1S(=O)(=O)Nc1ccc(Cl)cc1C(F)(F)F` (configuration not stated), for which the Efficacy in the assay on Botrytis cinerea [2] was determined as 67.72%; with Botrytis cinerea [3], 64.79%; with Botrytis cinerea [5], 67.14%. Besides, the EC50 worked out at 1.22 µg/mL (≈ 3.18 µM) in the assay with Botrytis cinerea [1] and 19 µg/mL (≈ 49.4 µM) with Botrytis cinerea [4]. Further, the EC80 in the assay with Botrytis cinerea [1] turned out to be 2.88 µg/mL (≈ 7.5 µM); with Botrytis cinerea [4], 549 µg/mL (≈ 1430 µM). Further, the Ratio in the assay on Botrytis cinerea [6] is listed as 1.03.
Turning to `O=S(=O)(Nc1cc(C(F)(F)F)cc(C(F)(F)F)c1)C1CCCCC1O` (configuration not stated), in the assay on Botrytis cinerea [1], the 50% effective concentration (EC50) stood at 4.44 µg/mL (≈ 11.3 µM) and the EC80 is 14.6 µg/mL (≈ 37.4 µM).
As for `O=S(=O)(Nc1ccc(Cl)c(Cl)c1)C1CCCCC1O` (configuration not stated), in the assay with Botrytis cinerea [1], the EC50 turned out to be 7.8 µg/mL (≈ 24.1 µM) and the EC80 is 25.5 µg/mL (≈ 78.6 µM).
Turning to `O=S(=O)(Nc1ccc(Cl)cc1C(F)(F)F)C1CCCCCCCCCCC1O` (configuration not stated), the Efficacy with Botrytis cinerea [2] stood at 26.06%; in the assay on Botrytis cinerea [3] it was 8.45%; with Botrytis cinerea [5], 15.49%. Also, the EC50 in the assay with Botrytis cinerea [1] was determined as 5.72 µg/mL (≈ 12.9 µM); in the assay on Botrytis cinerea [4] it was 420 µg/mL (≈ 950 µM). Moreover, the EC80 in the assay on Botrytis cinerea [1] was 49.4 µg/mL (≈ 112 µM); in the assay on Botrytis cinerea [4] it was over 1000 µg/mL.

Values taken from ChEMBL document CHEMBL3045825, “Synthesis, fungicidal activity, and structure-activity relationship of 2-oxo- and 2-hydroxycycloalkylsulfonamides” (J Agric Food Chem, 2010).
